SUMO1 PPI mod = modulators of SUMO1 protein-protein interactions, primary screen, biochemical, uHTS. hit rate 0.33% among 360,000. AID 602429, 2012. Small ubiquitin-related modifier 1 (Homo sapiens), P63165. inhibition, % at 20 µM. SUMO1 binding to a labelled peptide, TR-FRET, 1 h; in the data active means inhibition above about 37%
Target sequence (P63165 whole entry, looked up): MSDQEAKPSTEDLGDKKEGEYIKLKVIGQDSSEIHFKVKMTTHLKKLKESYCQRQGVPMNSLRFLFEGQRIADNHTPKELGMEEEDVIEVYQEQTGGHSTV
DNMT1 block = human DNMT1 methyltransferase inhibitors, primary screen, biochemical, molecular beacon, fluorescence, HinP1I cleavage, uHTS | DNA (cytosine-5)-methyltransferase 1 (Homo sapiens), P26358 | inhibition (reported as % activation of signal), % at 10 µM | hit rate 0.83% among 360,000 | AID 588458, 2011; in the data active means inhibition above about 50%
LMPTP block = LMPTP phosphatase inhibitors, primary screen, biochemical, fluorescence intensity, uHTS | Low molecular weight phosphotyrosine protein phosphatase (Homo sapiens), P24666 | recombinant LMPTP-A, OMFP fluorogenic substrate | inhibition, % at 20 µM | hit rate 0.22% among 360,000;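 active means compounds that cut the enzyme signal by at least half of the control window in the single-dose screen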;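 further: plate controls were DMSO wells with enzyme plus substrate for no effect and substrate without enzyme for full effect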
Target sequence (P24666 whole entry, looked up): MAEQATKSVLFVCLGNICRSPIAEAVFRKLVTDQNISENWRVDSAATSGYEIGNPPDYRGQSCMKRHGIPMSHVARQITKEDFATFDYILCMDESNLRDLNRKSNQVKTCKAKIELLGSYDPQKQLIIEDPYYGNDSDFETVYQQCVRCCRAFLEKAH
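Assay system: LMPTP-A enzyme. Input: 0.625 nM LMPTP-A final. Probe or stimulus: 400 µM OMFP. Compound dosing: single 20 µM dose. Schedule: 50 min dark incubation at room temperature. Detection: fluorescence intensity of OMFP turnover product. Read-out: percent inhibition versus substrate-only and uninhibited controls. Benchmarks: no-enzyme low control, uninhibited high control.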
STEP inh = STEP phosphatase inhibitors, primary screen, biochemical, fluorescence intensity, uHTS. recombinant STEP, OMFP fluorogenic substrate. inhibition, % at 20 µM. hit rate 0.25% among 360,000. AID 588621, 2011;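 active means inhibition at 20 µM, scaled per plate between control wells, above about 37%, limit read from the data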;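 further: 0% = DMSO with enzyme and substrate and 100% = substrate only without enzyme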
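Assay system: isolated STEP enzyme / Timing: 20 min at room temperature, dark / Doses: 20 µM, 1% DMSO / Technique: fluorescence intensity, excitation 480 nm, emission 540 nm / Reagent: fluorogenic phosphatase substrate OMFP at 25 µM final / Measure: percent inhibition scaled to no-enzyme and uninhibited-enzyme controls, plate-pattern corrected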
Scp-1 inhibitor = Scp-1 phosphatase inhibitors, primary screen, biochemical, colorimetric, uHTS; Recombinant Scp1, phosphopeptide, malachite green phosphate absorbance; inhibition, % at 20 µM; hit rate 0.88% among 340,000;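 active means inhibition above about 50% at 20 µM, limit read from the data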;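 further: plate controls were DMSO wells with enzyme for no effect and wells lacking enzyme for full effect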
Target sequence (Q9GZU7 76-261 limits assumed): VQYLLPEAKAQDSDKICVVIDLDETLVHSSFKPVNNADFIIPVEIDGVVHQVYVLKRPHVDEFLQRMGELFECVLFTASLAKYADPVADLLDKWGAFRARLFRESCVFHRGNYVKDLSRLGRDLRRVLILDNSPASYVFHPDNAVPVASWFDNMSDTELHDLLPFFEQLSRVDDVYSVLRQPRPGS
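Assay system: SCP-1 catalytic fragment, aa 76-261 | Buffer or medium: Tris acetate buffer pH 5.5 with MgCl2 and Tween-20 | Compound: One concentration, 20 µM, with 1.0% DMSO | Also added: Phospho 17-mer peptide substrate | Signal: Absorbance at 630 nm | Incubation: 45 min enzyme reaction at room temperature | Measure: % inhibition of SCP-1 phosphate liberation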
Scp1 confirm = Scp-1 phosphatase inhibitors, retest, confirmation, biochemical, colorimetric, single concentration; inhibition, % at 20 µM; recombinant SCP-1 catalytic domain, phosphate release, malachite green absorbance; hit rate 61% among 2,500; shares compounds with Scp-1 inhibitor; AID 540281, 2011;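 further: plate controls were DMSO with enzyme for no effect and buffer wells lacking enzyme for full effect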
MG interference = colorimetric readout interference by compounds, confirmation, artefact control for Scp-1 inhibitor project, biochemical, single concentration; 2,500 tested, under 10 active; apparent inhibition (interference), % at 20 µM; Colorimetric interference counterscreen, malachite green absorbance 630 nm; AID 540313, 2011; shares compounds with Scp-1 inhibitor;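 further: compounds added after enzyme reaction finished so only phosphate colour detection is probed; plate controls were DMSO wells with completed Scp-1 reaction for no effect and substrate wells lacking enzyme for full effect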
Scp-1 Tm shift = Scp-1 binding by thermal shift, confirmation, orthogonal assay for Scp-1 inhibitor project, biophysical, differential scanning fluorimetry; shares compounds with Scp-1 inhibitor; thermal shift relative to vanadate control, % at 40 µM; Recombinant SCP1, Sypro Orange thermal shift Tm; AID 540329, 2011; hit rate 25% among 1,500;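 active means substances whose mean melting-temperature shift, as a percentage of the reference inhibitor's shift, reaches about 5.3%, limit read from the data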;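 further: 0% = Tm of DMSO wells and 100% = Tm with sodium orthovanadate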
* marks the source's active call; other numbers are inactive results. The list is not random: actives were taken first. Their share in the collection is about 1.7%.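 How the source made its calls, unless noted: active means inhibition of at least 30% at 20 µM; inactive means the rest.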

COc1ccc(/C=C/C(=O)OCC(=O)NCc2ccco2)cc1OC was read as SUMO1 PPI mod -11, DNMT1 block 13, LMPTP block -1, STEP inh -2, Scp-1 inhibitor 52*, Scp1 confirm 59*, MG interference -11 and Scp-1 Tm shift -16.
COc1ccccc1N1CCN(C2CCCN(C(=O)CCN3CCCCO3)C2)CC1 (configuration not stated) was read as SUMO1 PPI mod -4, DNMT1 block 0, LMPTP block -1, STEP inh 1 and Scp-1 inhibitor -3.
Screening O=C(CNS(=O)(=O)c1ccccc1)Nc1ccccc1Br returned SUMO1 PPI mod 2, DNMT1 block 1, LMPTP block 0, STEP inh -4, Scp-1 inhibitor 50*, Scp1 confirm -16 and MG interference -17.
For Cc1ccc(S(=O)(=O)CCC(=O)OCc2nnc(-c3ccc([N+](=O)[O-])cc3)o2)cc1 the results were SUMO1 PPI mod -32, DNMT1 block 1, LMPTP block -1, STEP inh 1 and Scp-1 inhibitor -4.
`CC(C)CCN1C(=O)CSCC1(C)C(=O)NC(C)C` (configuration not stated) gave SUMO1 PPI mod -6 and LMPTP block 0.
Screening Cc1cccc(N2CCN(C(=O)CCCCCn3c(=S)[nH]c4ccc(N5CCOCC5)cc4c3=O)CC2)c1C returned SUMO1 PPI mod -30, DNMT1 block -4, LMPTP block 5, STEP inh 8, Scp-1 inhibitor 82*, Scp1 confirm -13 and MG interference -19.
Screening COc1ccc(-n2nnnc2SCC(=O)Nc2c(C)n[nH]c2C)cc1 returned SUMO1 PPI mod 0, DNMT1 block 4, LMPTP block -2, STEP inh -2 and Scp-1 inhibitor -12.
`Cc1cccc(C(=O)NNC(=O)c2ccc(-c3ccccc3)cc2)c1` gave SUMO1 PPI mod 5, DNMT1 block 41, LMPTP block 43, STEP inh 11, Scp-1 inhibitor 70*, Scp1 confirm 73*, MG interference -16 and Scp-1 Tm shift -9.
For Cc1ccc(NC(=O)C2CCCN2S(=O)(=O)c2ccc3c(c2)n(C)c(=O)c(=O)n3C)cc1 (configuration not stated) the results were SUMO1 PPI mod -5, DNMT1 block 2, LMPTP block -2, STEP inh -2 and Scp-1 inhibitor 7.
For COc1cccc(Nc2nc(C(N)CCc3ccccc3)cs2)n1 (configuration not stated) the results were SUMO1 PPI mod -31, DNMT1 block -4, LMPTP block 0 and STEP inh 3.
